High-throughput results from PubChem BioAssay.
The list is not random: actives were taken first. Their share in the collection is about 3.7%.
KCNK3 inh: human KCNK3 channel inhibition, primary screen; CHO-KCNK3 thallium flux, FluxOR fluorescence; stronger effect = lower value; B-score at 10 µM; 340,000 compounds, 0.84% hits; O14649;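 active = B-score under library mean minus 4 SD, starting fluorescence ratio at most library mean plus 5 SD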;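 also: more negative B-score means stronger inhibition of thallium flux through KCNK3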
hERG rescue: shields human hERG channel from block by proarrhythmic agents | Q12809 | CHO-hERG, FluxOR thallium flux, dofetilide IC70 present | activation (rescue from dofetilide block), less the hit threshold, % at 10 µM | 310,000 compounds, 0.51% hits | AID 1511;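 active = activation above the mean of controls blocked by dofetilide plus 5 SD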;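 also: thallium influx through hERG after potassium depolarization seen as dye fluorescence rise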
Kir21 inh: Kir2.1 (mouse) channel inhibition; P35561; HEK293-Kir2.1, FluxOR thallium flux fluorescence; stronger effect = lower value; B-score at 10 µM; 310,000 compounds, 0.85% hits; AID 1672;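 active = fluorescence ratio B-score at or below minus 3 SD of library scores, with starting-brightness B-score within 2 SD, cut at about -4.2 in these data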;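 also: channel flux triggered by added potassium and thallium sulfate stimulus; B-score of peak minus minimum fluorescence over baseline after thallium stimulus; more negative B-score means stronger Kir2.1 block with less thallium influx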
KCNK9 inh: inhibitors of human KCNK9 two-pore domain potassium channel; Q9NPC2; AID 488922; 310,000 compounds, 1.2% hits; HEK293 KCNK9, FluxOR thallium flux fluorescence; stronger effect = lower value; B-score at 10 µM;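 active = ratio B-score over 3 SD below the library mean, with starting fluorescence within 5 SD of its mean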;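 also: negative B-score means less thallium flux so channel inhibition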
KCNQ1 act: potentiators or activators of human KCNQ1 potassium channel | AID 2648 | 310,000 compounds, 0.35% hits | P51787 | CHO-K1 KCNQ1, thallium flux FluxOR fluorescence; stronger effect = higher value | B-score at 10 µM;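 active = fluorescence ratio B-score, a plate-corrected score, at least three library SD, with initial intensity B-score within 5 SD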
Target sequence (P51787 whole entry, looked up): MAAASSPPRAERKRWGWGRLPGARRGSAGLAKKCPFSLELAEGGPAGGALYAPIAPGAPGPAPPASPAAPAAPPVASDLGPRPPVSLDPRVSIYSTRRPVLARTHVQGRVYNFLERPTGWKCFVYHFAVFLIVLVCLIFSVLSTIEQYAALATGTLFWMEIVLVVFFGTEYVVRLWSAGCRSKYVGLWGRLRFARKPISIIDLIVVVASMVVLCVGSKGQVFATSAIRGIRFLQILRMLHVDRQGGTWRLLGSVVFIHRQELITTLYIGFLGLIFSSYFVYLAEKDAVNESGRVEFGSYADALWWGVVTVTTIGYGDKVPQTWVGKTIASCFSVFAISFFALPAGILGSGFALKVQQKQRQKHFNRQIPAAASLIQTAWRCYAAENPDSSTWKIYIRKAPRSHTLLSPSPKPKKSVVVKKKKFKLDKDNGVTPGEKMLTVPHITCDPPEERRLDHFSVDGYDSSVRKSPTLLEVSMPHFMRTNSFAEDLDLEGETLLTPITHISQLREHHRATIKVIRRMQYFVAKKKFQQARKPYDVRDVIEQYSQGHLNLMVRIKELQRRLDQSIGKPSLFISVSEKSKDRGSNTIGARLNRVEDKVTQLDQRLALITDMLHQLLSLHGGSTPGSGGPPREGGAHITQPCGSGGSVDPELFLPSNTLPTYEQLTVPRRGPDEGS
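Schedule – 37 °C overnight plating, 90-min dark dye load, 20-min compound pretreatment · System – stable KCNQ1 CHO-K1 line · Probe or stimulus – thallium- and potassium-containing depolarizing buffer · Measured by – kinetic FluxOR fluorescence, 10 s baseline plus 110 s post-stimulus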
KCNQ1 block: inhibitors of human KCNQ1 potassium channel; 310,000 compounds, 1.3% hits; B-score at 10 µM; AID 2642; CHO-K1 KCNQ1, FluxOR thallium flux fluorescence; stronger effect = higher value; P51787;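 active = compounds whose thallium flux B-score, printed positive for inhibition, exceeds three library SD while starting fluorescence stays within three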;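 also: channel opened by potassium depolarization with thallium stimulus after 20 min compound exposure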
Active calls of the source: *.

Screening Cn1cnnc1Sc1ccc(C(=O)NCCC(c2ccccc2)c2ccccc2)cc1[N+](=O)[O-] returned KCNK3 inh inactive, hERG rescue -9.7, Kir21 inh -0.93, KCNK9 inh inactive, KCNQ1 act inactive and KCNQ1 block 10*.
`CCCNCC1C(Oc2ccc(Cl)cc2Cl)C(=O)N1c1cccc(C)c1C` (stereo not drawn) gave KCNK3 inh inactive, hERG rescue -19.4, Kir21 inh 0.81, KCNK9 inh -6.74*, KCNQ1 act inactive and KCNQ1 block inactive.
`COc1ccc(C(=O)/C=C/c2cccc(OCc3ccccc3)c2)cc1CSCC(=O)O` gave KCNK3 inh inactive, hERG rescue -33.3, Kir21 inh -6.23*, KCNK9 inh inactive, KCNQ1 act inactive and KCNQ1 block inactive.
`CCOC(=O)N1CCN(S(=O)(=O)N2CCCC(C(=O)NCCCN3CCCCC3CC)C2)CC1` (stereo not drawn) gave KCNK3 inh inactive, hERG rescue -4.5, Kir21 inh 0.28, KCNK9 inh inactive, KCNQ1 act inactive and KCNQ1 block inactive.
Screening CCC(=O)Oc1ccc2c(c1)O/C(=C\c1ccco1)C2=O returned KCNK3 inh inactive, hERG rescue -15.6, Kir21 inh -0.78, KCNK9 inh inactive, KCNQ1 act inactive and KCNQ1 block 6*.
For CCCn1nnc(NC(=O)C(c2ccccc2)c2ccccc2)n1 the results were KCNK3 inh inactive, hERG rescue 6.6*, Kir21 inh 0.95, KCNK9 inh inactive, KCNQ1 act inactive and KCNQ1 block inactive.
`CCCCCCOC(=O)C(C#N)c1nc2ccccc2nc1N1CCN(CC)CC1` (stereo not drawn) gave KCNK3 inh inactive, hERG rescue -28.4, Kir21 inh 1.19, KCNK9 inh inactive, KCNQ1 act inactive and KCNQ1 block 7*.
Screening CCC(=O)N1c2ccc(S(=O)(=O)N3CCOCC3)cc2CC1C (stereo not drawn) returned KCNK3 inh inactive, hERG rescue -10.7, Kir21 inh -1.49, KCNK9 inh inactive, KCNQ1 act inactive and KCNQ1 block inactive.
COc1cccc(CC2(CO)CCN(C(=O)NC3CCCCC3)CC2)c1 was read as KCNK3 inh inactive, hERG rescue 8.7*, Kir21 inh -0.78, KCNK9 inh inactive, KCNQ1 act inactive and KCNQ1 block inactive.
Screening C=CCN(c1ccccc1Cl)S(=O)(=O)c1cc(C(=O)N2CCCC2)ccc1Cl returned KCNK3 inh inactive, hERG rescue -15.5, Kir21 inh 1.55, KCNK9 inh inactive, KCNQ1 act inactive and KCNQ1 block inactive.
Screening Cn1ncc2c(Nc3ccc([N+](=O)[O-])cc3)nc(Cl)nc21 returned KCNK3 inh inactive, hERG rescue -6.0, Kir21 inh -0.02, KCNK9 inh inactive, KCNQ1 act inactive and KCNQ1 block inactive.
CCCC(C(=O)NCCC(C)C)N(Cc1ccccc1)C(=O)c1snc(C(N)=O)c1N (stereo not drawn) was read as KCNK3 inh inactive, hERG rescue -15.1, Kir21 inh 0.15, KCNK9 inh inactive, KCNQ1 act inactive and KCNQ1 block inactive.
`CN(C(=O)c1ccc(NC(=O)C2CCCN(C(=O)OC(C)(C)C)C2)cc1)C1CC1` (stereo not drawn) gave KCNK3 inh inactive.
COCCn1c(=NC(=O)CSCC(=O)N2CCOCC2)sc2ccccc21 was read as KCNK3 inh inactive, hERG rescue -9.4, Kir21 inh 0.15, KCNK9 inh inactive, KCNQ1 act inactive and KCNQ1 block inactive.
For O=C(CSc1nnc(-c2ccc(C(F)(F)F)cn2)s1)c1ccccc1 the results were KCNK3 inh inactive, hERG rescue -4.5, Kir21 inh 2.04, KCNK9 inh inactive, KCNQ1 act inactive and KCNQ1 block inactive.
Screening O=[N+]([O-])c1cc([N+](=O)[O-])c2oc(-c3ccccc3)c(Br)c2c1O returned KCNK3 inh inactive, hERG rescue -19.6, Kir21 inh -0.97, KCNK9 inh inactive, KCNQ1 act inactive and KCNQ1 block 8*.
NC(=Nc1nc(-c2ccccn2)cc2ccccc12)c1ccccn1 was read as KCNK3 inh inactive.
For CC(C)Cn1c(N)c(C(=O)COC(=O)c2cnc(Cl)c(Cl)c2)c(=O)n(C)c1=O the results were KCNK3 inh inactive, hERG rescue -6.6, Kir21 inh 0.57, KCNK9 inh inactive, KCNQ1 act inactive and KCNQ1 block 6*.
CC1=CC(C)C2COC(c3ccc[n+](C)c3)C1C2C (stereo not drawn) was read as KCNK3 inh inactive, hERG rescue -6.7, Kir21 inh 1.45, KCNK9 inh inactive, KCNQ1 act inactive and KCNQ1 block inactive.
Screening CCC1(CC)Cc2ccccc2C(=O)N1 returned KCNK3 inh inactive, hERG rescue -2.8, Kir21 inh 0.47, KCNK9 inh inactive, KCNQ1 act inactive and KCNQ1 block inactive.
Screening COc1nc(OC)nc(N2CCC(NC(=O)C(Cc3cccc(OC)c3OC)NC(C)=O)CC2)n1 (stereo not drawn) returned KCNK3 inh inactive, hERG rescue -8.2, Kir21 inh 1.22, KCNK9 inh inactive, KCNQ1 act inactive and KCNQ1 block inactive.
For CCOC(=O)[C@H]1[C@H]2COc3ccc(Br)cc3[C@H]2N2C(=O)CNC(=O)[C@@]12C the results were KCNK3 inh inactive.
For Cc1cc(C)c(-c2cc(NC(=O)COC(=O)c3ccc(CO)cc3)n(-c3ccccc3)n2)cc1C the results were KCNK3 inh inactive, hERG rescue -9.9, Kir21 inh 0.28, KCNK9 inh inactive, KCNQ1 act inactive and KCNQ1 block inactive.
Cc1ccc(C(=O)CCC(=O)OCC(=O)N(C)c2c(N)n(Cc3ccccc3)c(=O)[nH]c2=O)cc1 was read as KCNK3 inh inactive, hERG rescue -5.7, Kir21 inh -0.67, KCNK9 inh inactive, KCNQ1 act inactive and KCNQ1 block inactive.
For c1ccc(Cc2ccc(OCCCNC3CCCC3)cc2)cc1 the results were hERG rescue -16.2, Kir21 inh -8.13*, KCNK9 inh inactive, KCNQ1 act inactive and KCNQ1 block inactive.
C/C(=C/CCC(C)C1CCC2(C)C3CCC4C(C)(C)C(=O)CCC4(C)C3=CCC12C)C(=O)O (stereo not drawn) was read as hERG rescue 9.5*, Kir21 inh 1.92, KCNK9 inh inactive, KCNQ1 act 29* and KCNQ1 block inactive.
Screening O=C1NC2(CCCCCC2)C(=O)N1Cc1cccc([N+](=O)[O-])c1 returned KCNK3 inh inactive, hERG rescue -7.0, Kir21 inh -0.27, KCNK9 inh inactive, KCNQ1 act inactive and KCNQ1 block inactive.
Screening CS(=O)(=O)N(CCc1ccccc1)CC(=O)Nc1ccc2c(c1)OCO2 returned KCNK3 inh inactive, hERG rescue -8.2, Kir21 inh 0.09, KCNK9 inh -7.91*, KCNQ1 act inactive and KCNQ1 block inactive.
